Measured values from ChEMBL document CHEMBL3596100, “The synthesis and biological activity of novel anthracenone-pyranones and anthracenone-furans” (Bioorg Med Chem, 2015).

Legend:
A-431 = test: Growth inhibition of human A431 cells after 72 hrs by MTT assay; format: functional; conditions: A-431, 72 h
In short: (§1)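 Cells kept in DMEM with 10% FBS, glutamine, penicillin/streptomycin at 37 °C, 5% CO2; plated in duplicate at 2500–4000 cells/well, dosed 24 h later during log growth. After 72 h drug exposure, MTT read at 540 nm. […] Assays in triplicate, standard error reported.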

HT-29 = test: Growth inhibition of human HT-29 cells after 72 hrs by MTT assay; format: functional; conditions: HT-29, 72 h; in short: as §1
A2780 = test: Growth inhibition of human A2780 cells after 72 hrs by MTT assay; format: functional; conditions: A2780, 72 h; in short: as §1
[1] = Growth inhibition of human SJ-G2 cells after 72 hrs by MTT assay; format: functional; conditions: SJ-G2, 72 h; in short: as §1
MCF7 = test: Growth inhibition of human MCF7 cells after 72 hrs by MTT assay; format: functional; conditions: MCF7, 72 h; in short: as §1
[2] = Growth inhibition of human BE(2)-C cells after 72 hrs by MTT assay; format: functional; in short: as §1
[3] = Growth inhibition of mouse SMA cells after 72 hrs by MTT assay; format: functional; in short: as §1
DU-145 = test: Growth inhibition of human DU145 cells after 72 hrs by MTT assay; format: functional; conditions: DU-145, 72 h; in short: as §1
[4] = Growth inhibition of human U87 cells after 72 hrs by MTT assay; format: functional, U-87MG ATCC; conditions: U-87 MG; in short: as §1
[5] = Growth inhibition of human MIA cells after 72 hrs by MTT assay; format: functional; in short: as §1
[6] = Growth inhibition of human H460 cells after 72 hrs by MTT assay; format: functional; conditions: NCI-H460, 72 h; in short: as §1

SMILES	GI50 (A-431) [µM]	GI50 (HT-29) [µM]	GI50 (A2780) [µM]	GI50 [1] [µM]	GI50 (MCF7) [µM]	GI50 [2] [µM]	GI50 [3] [µM]	GI50 (DU-145) [µM]	GI50 [4] [µM]	GI50 [5] [µM]	GI50 [6] [µM]
Cc1cc2c(c3oc(C(=O)c4ccccc4)cc13)C(=O)c1c(OC(C)C)cccc1C2=O	1.77	1.4	2.1	36	1.1	0.83	2.2	0.95	2.3	1.7	2.9
Cc1cc2c(c3oc(C(C)O)cc13)C(=O)c1c(O)cccc1C2=O (stereo not drawn)	9	13	7.3	17	21	19	12	28	20	15	17
Cc1cc2c(c3oc(CCCC#N)cc13)C(=O)c1c(OC(C)C)cccc1C2=O	9.8	11	6.4	8.4	5.9	23	10	7.7	6.1	10	9.4
CC(=O)c1cc2c(C)cc3c(c2o1)C(=O)c1c(OC(C)C)cccc1C3=O	5.8	9.7	5	2.2	3.5	4.6	2.3	1.9	8.4	9.7	17
CCCc1cc2c(C)cc3c(c2o1)C(=O)c1c(O)cccc1C3=O	2.3	1.2	1.5	1	2.2	0.88	1.3	0.86	6.6	1.7	3.1
CCC(C)(O)c1cc2c(C)cc3c(c2oc1=O)C(=O)c1c(OC(C)C)cccc1C3=O (stereo not drawn)	15	11	19	9	16	22	23	26	25	14	16
Cc1cc2c(c3oc(=O)c([Si](C)(C)C)cc13)C(=O)c1c(OC(C)C)cccc1C2=O	19	11	13	14	13	28	11	27	19	11	21
Cc1cc2c(c3oc(C(C)O)cc13)C(=O)c1c(OC(C)C)cccc1C2=O (stereo not drawn)	19	24	16	14	24	20	29	28	35	19	17
Cc1cc2c(c3oc(CCCCl)cc13)C(=O)c1c(O)cccc1C2=O	0.59	1.9	0.45	37	0.66	0.38	0.69	0.44	0.97	0.55	1.9
CCCCc1cc(=O)oc2c3c(cc(C)c12)C(=O)c1cccc(OC(C)C)c1C3=O	20	18	9.5	13	15	13	12	11	14	13	19
Cc1cc2c(c3oc(=O)c(C(C)(C)C)cc13)C(=O)c1c(OC(C)C)cccc1C2=O	17	13	12	12	14	33	12	29	17	12	20
CCc1cc(=O)c2c(C)cc3c(c2o1)C(=O)c1c(OC)cccc1C3=O	5.7	4.5	5.3	4.3	4.1	4.1	6.5	4.8	14	5.4	4.8
CCCCCCc1cc2c(C)cc3c(c2o1)C(=O)c1c(O)cccc1C3=O	18	17	12	32	15	21	9.3	25	25	13	17
